The nature of data set [1]: Area under curve was evaluated after intravenous injection of 1 mg/kg of compound in rats. It counts as ADME, organism-based. Details: dose 1 mg/kg, route intravenous. Conditions: rat, in vivo.
Data set [2] can be described thus: Half-life period after, intravenous injection of 1 mg/kg in rats. To be noted: rat, in vivo. Details: dose 1 mg/kg, route intravenous. It counts as ADME, organism-based.
A short description of data set [3]: Clearance from rat plasma after intravenous injection of 1 mg/kg of compound. It counts as ADME, organism-based. Details: dose 1 mg/kg, route intravenous.
A short description of data set [4]: Area under curve was evaluated after intravenous injection of 1 mg/kg of compound in dogs. To be noted: dog, in vivo. The arrangement: dose 1 mg/kg, route intravenous. It counts as ADME, organism-based, Canis lupus familiaris.
Data set [5] can be described thus: Half-life period after, intravenous injection of 1 mg/kg in dogs. It counts as ADME, organism-based, Canis lupus familiaris. Details: dose 1 mg/kg, route intravenous. Conditions: dog, in vivo.
The next data set addresses Serine protease 1 (Homo sapiens, UniProt P07477). The experiment in a line: In vitro inhibition of human trypsin. In short, it runs like this: (§1)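 Inhibition constants (Ki) for each serine protease are the average of at least two determinations, with assay variation of ±10%.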
The species named for data set [6] is Rattus norvegicus. Briefly: concentration of compound in rat required to double the activated thromboplastin time. It counts as functional.
Data set [7] has as its target Tissue-type plasminogen activator (Homo sapiens, UniProt P00750). Briefly: Inhibitory activity against serine protease TPA. In short, it runs like this:
as §1

A short description of data set [8]: Oral bioavailability in rat after peroral injection of 10 mg/kg of compound. It counts as ADME, organism-based. To be noted: in vivo. The gist of the method: (§2)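 Rats were given a single oral dose of 10 mg/kg as a suspension in 1% methocel. Oral bioavailability (F, %) was then determined.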
Data set [9] can be described thus: Oral bioavailability (5 mg/kg, oral) was determined in dogs. To be noted: dog, in vivo. It counts as ADME, organism-based, Canis lupus familiaris. In short, it runs like this:
(§3)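 Dogs were given a single oral dose of 5 mg/kg as a suspension in 1% methocel. Oral bioavailability (F, %) was then determined.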

Data set [10] in a line: Oral bioavailability in rat (dose 10 mg/kg p.o.). It counts as ADME, organism-based. Conditions: in vivo. In short, it runs like this:
as §2

The target of the next data set is Plasma kallikrein (Homo sapiens, UniProt P03952). Briefly: Inhibitory activity against serine protease plasma kallikrein. In short, it runs like this: as §1
Data set [11] can be described thus: Antithrombotic activity was assessed from the associated plasma protein binding in Human, determined in a thrombin chromogenic assay. It counts as functional.
The next data set addresses Prothrombin (Homo sapiens, UniProt P00734). The experiment in a line: Inhibition of Thrombin.
Data set [12] is filed under the species Rattus norvegicus. The experiment in a line: Antithrombotic activity was assessed from the associated plasma protein binding in rat, determined in a thrombin chromogenic assay. It counts as functional.
Data set [13] in a line: Oral bioavailability in dog after peroral injection of 5 mg/kg of compound. It counts as ADME, organism-based, Canis lupus familiaris. Conditions: in vivo. In short, it runs like this:
as §3

In the next data set the target is Plasminogen (Homo sapiens, UniProt P00747). Briefly: Inhibitory activity against serine protease plasmin.
For the next data set, the species on record is Homo sapiens. Briefly: concentration of compound in human required to double the activated thromboplastin time. It counts as functional.
For data set [14], the species on record is Rattus norvegicus. Briefly: Final concentration in rat plasma. It counts as functional, organism-based. In short, it runs like this: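 Rats received an iv infusion at 10 µg/kg/min in saline for 120 min before a FeCl3 vascular insult. Plasma inhibitor level was measured at the end of the experiment.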
The nature of data set [15]: Clearance from dog plasma after intravenous injection of 1 mg/kg of compound. It counts as ADME, organism-based, Canis lupus familiaris. Details: dose 1 mg/kg, route intravenous.
In another data set the target is Coagulation factor X (Homo sapiens, UniProt P00742). The experiment in a line: Inhibitory activity against serine protease Coagulation factor X. The gist of the method:
as §1

The nature of data set [16]: Half-life period after, peroral injection of 5 mg/kg in dogs. It counts as ADME, organism-based, Canis lupus familiaris. Details: dose 5 mg/kg, route oral. To be noted: dog, in vivo, po.
Data set [17] can be described thus: Partition coefficient (logP). It counts as physicochemical. To be noted: octanol/water.
The nature of data set [18]: Oral bioavailability in rat (dose 10 mg/kg). It counts as ADME, organism-based. To be noted: in vivo. The gist of the method: as §2
Data set [19] is described as follows: concentration of compound in human plasma required to double the activated thromboplastin time. It counts as functional.
For data set [20], the species on record is Rattus norvegicus. Briefly: concentration of compound in rat plasma required to double the activated thromboplastin time. It counts as functional.
The nature of data set [21]: Concentration of inhibitor in human plasma required to double the activated thromboplastin time. It counts as functional.
The species entered for data set [22] is Rattus norvegicus. Briefly: Concentration of inhibitor in rat plasma required to double the activated thromboplastin time. It counts as functional.
The species named for data set [23] is Rattus norvegicus. The experiment in a line: Antithrombotic activity was assessed from the associated plasma protein binding in Rats, determined in a thrombin chromogenic assay. It counts as functional.
A short description of data set [24]: Oral bioavailability (5 mg/kg) was determined in dogs. It counts as ADME, organism-based, Canis lupus familiaris. Conditions: dog, in vivo. The gist of the method:
as §3

Molecules are shown by their SMILES. Where “and” joins values, the source holds several entries; their conditions need not be identical. Identical values can stand only once.

What is called AUC is the area under the concentration-time curve, a measure of exposure. Read a high AUC as high exposure. Broadly, the half-life is how long it takes for the measured level to halve. The term clearance denotes the rate of elimination divided by the concentration. A high value points to a high capacity for elimination. One may read the Ki as the equilibrium dissociation constant of an inhibitor or competing ligand from its target. Lower therefore signals a stronger hold on the target. One may read the bioavailability as the share of a dose that reaches the circulation, judged against a reference dose that is usually intravenous. The low end stands for poor availability, the high end for good availability. As usually defined, the logP is the decadic logarithm of the partition coefficient of the neutral form, usually between octanol and water. A low value points to a more hydrophilic compound.

Sequence of Coagulation factor X (P00742 41-179 limits assumed): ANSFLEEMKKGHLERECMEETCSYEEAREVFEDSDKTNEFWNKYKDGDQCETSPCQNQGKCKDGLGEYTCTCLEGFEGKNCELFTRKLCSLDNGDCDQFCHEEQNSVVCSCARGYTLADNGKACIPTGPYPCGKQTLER
Sequence of Coagulation factor X (P00742 235-488 limits assumed): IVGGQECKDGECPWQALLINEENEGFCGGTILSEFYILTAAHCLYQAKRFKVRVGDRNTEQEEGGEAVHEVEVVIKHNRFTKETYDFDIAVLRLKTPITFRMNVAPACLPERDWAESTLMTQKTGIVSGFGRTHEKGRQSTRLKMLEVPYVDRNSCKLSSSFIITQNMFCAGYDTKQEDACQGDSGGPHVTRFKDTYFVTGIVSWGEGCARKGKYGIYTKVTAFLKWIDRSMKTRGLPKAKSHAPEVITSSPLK
Sequence of Serine protease 1 (P07477 whole entry): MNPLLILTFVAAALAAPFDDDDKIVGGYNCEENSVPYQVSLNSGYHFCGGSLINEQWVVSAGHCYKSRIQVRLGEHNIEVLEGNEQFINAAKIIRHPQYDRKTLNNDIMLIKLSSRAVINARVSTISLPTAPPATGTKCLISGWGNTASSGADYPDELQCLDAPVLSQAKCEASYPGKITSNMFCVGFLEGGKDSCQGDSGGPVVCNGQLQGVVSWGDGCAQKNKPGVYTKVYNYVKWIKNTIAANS
Sequence of Plasma kallikrein (P03952 20-390 limits assumed): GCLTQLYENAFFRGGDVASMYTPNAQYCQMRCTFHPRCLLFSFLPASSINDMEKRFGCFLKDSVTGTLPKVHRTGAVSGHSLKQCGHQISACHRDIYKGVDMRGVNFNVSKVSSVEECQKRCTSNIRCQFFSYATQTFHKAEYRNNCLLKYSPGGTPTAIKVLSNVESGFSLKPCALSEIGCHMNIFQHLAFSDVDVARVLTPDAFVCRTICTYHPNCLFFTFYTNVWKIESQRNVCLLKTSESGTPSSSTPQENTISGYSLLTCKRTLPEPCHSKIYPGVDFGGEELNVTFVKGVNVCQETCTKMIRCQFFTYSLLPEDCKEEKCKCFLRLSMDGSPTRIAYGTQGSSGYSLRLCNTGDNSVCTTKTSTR
Sequence of Plasma kallikrein (P03952 391-638 limits assumed): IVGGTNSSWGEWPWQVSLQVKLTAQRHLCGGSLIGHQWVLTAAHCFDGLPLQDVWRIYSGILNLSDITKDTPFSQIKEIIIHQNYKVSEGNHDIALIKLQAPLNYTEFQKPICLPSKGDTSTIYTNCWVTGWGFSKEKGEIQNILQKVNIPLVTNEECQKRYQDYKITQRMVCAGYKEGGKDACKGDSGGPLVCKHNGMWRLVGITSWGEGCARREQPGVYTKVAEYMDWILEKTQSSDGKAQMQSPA
Sequence of Tissue-type plasminogen activator (P00750 whole entry): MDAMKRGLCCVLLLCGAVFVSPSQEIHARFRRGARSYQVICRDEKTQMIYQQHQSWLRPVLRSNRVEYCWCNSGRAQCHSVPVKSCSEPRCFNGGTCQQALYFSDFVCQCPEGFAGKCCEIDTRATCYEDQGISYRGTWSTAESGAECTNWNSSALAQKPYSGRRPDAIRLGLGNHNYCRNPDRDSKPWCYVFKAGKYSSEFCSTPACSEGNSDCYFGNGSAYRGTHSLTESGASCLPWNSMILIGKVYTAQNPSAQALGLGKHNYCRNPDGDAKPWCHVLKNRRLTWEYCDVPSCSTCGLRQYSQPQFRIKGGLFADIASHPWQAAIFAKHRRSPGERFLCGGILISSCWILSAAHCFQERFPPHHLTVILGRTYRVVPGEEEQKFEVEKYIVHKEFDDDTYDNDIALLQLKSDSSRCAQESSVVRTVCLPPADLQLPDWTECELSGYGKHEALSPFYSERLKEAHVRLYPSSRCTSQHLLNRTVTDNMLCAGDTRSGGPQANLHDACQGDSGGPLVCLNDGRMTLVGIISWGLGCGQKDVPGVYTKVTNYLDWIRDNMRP
Sequence of Plasminogen (P00747 97-580 limits assumed): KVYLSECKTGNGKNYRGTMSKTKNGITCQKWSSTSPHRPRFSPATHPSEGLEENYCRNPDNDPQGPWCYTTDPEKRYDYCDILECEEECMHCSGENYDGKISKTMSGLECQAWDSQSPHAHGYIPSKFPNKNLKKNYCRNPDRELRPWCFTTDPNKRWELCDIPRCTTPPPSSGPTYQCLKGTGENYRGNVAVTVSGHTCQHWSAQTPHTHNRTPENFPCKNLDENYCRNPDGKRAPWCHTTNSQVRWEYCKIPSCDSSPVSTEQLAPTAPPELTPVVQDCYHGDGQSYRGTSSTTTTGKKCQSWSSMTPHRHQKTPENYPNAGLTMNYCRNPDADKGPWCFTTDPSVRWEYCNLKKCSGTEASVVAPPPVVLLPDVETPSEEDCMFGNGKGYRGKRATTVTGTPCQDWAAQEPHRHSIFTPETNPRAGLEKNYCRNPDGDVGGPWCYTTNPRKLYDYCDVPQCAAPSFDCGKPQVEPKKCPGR
Sequence of Plasminogen (P00747 581-810 limits assumed): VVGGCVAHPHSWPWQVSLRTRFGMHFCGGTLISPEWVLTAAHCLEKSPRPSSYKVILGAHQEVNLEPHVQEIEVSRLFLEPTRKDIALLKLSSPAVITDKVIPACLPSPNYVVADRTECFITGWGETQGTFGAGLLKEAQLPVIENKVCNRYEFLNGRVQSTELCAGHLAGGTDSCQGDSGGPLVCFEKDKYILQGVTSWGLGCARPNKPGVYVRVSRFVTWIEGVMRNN

On to `NC1CCC(CNC(=O)[C@@H]2CCCN2C(=O)CC(c2ccccc2)c2ccccc2)CC1.O=C(O)C(F)(F)F` (some centres not stated), for which the AUC came to 1.7 µM·h in data set [1] and 3.81 µM·h in data set [4]. Besides, the half-life in data set [2] is 4.47 h; in data set [5] it was 2.92 h; in data set [16], 2.6 h. Moreover, the clearance in data set [3] came out at 23.2 mL/min/kg; in data set [15], 10.2 mL/min/kg. For the same compound, the inhibition constant Ki at Serine protease 1 was 0.353 µM and 0.35 µM; in data set [7] it was > 1000 µM; at Plasma kallikrein, > 1000 µM; at Prothrombin, 0.002 µM; at Plasminogen it was 744 µM; on Coagulation factor X, 980 µM. Besides, the “2x APTT” value came to 0.65 µM in the data set listed under Rattus norvegicus [6] and 0.67 µM in the data set filed under Homo sapiens. Also, the bioavailability was determined as 10% in data set [8], 58% in data set [9], 10% in data set [10] and 58% in [13]. The Activity (in [11]; in the data set listed under Rattus norvegicus [12]) was 7% throughout. In the data set filed under Rattus norvegicus [14], this compound came in with a Concentration of 1600 nM. Further, the logP in [17] was 0.37.
Compound `NC1CCC(CNC(=O)[C@@H]2CCCN2C(=O)CC2c3ccccc3CCc3ccccc32)CC1.O=C(O)C(F)(F)F` (some centres not stated) showed a bioavailability in data set [18] of 12%. The compound also gave a Ki at Prothrombin of 0.017 µM.
In the case of `CC(CC(=O)N1CCC[C@H]1C(=O)NCC1CCC(N)CC1)(c1ccccc1)c1ccccc1` (some centres not stated), the Ki on Serine protease 1 is 17 µM; on Prothrombin, 0.016 µM.
With `Cl.NC1CCC(CNC(=O)[C@@H]2CCCN2C(=O)CC(C2CCCCC2)C2CCCCC2)CC1` (some centres not stated), the “2x APTT” value in data set [19] was 7.1 µM; in the data set filed under Rattus norvegicus [20], 7.2 µM. Besides, the Ki turned out to be 2.5 µM on Serine protease 1; 84 µM in data set [7]; 170 µM on Plasma kallikrein; 0.014 µM at Prothrombin; 176 µM on Plasminogen; 220 µM on Coagulation factor X. Also, the bioavailability in [10] was determined as 56%. Also, the Activity in data set [11] is given as 1%; in the data set listed under Rattus norvegicus [12] it was 6%. The same compound showed a Concentration in the data set listed under Rattus norvegicus [14] of 658 nM. The compound further registered a logP in [17] of 1.96.
In turn, `Cl.NC1CCC(CNC(=O)[C@@H]2CCCN2C(=O)CC2c3ccccc3C=Cc3ccccc32)CC1` (some centres not stated) had a bioavailability in [18] of 51%. Moreover, the Ki on Serine protease 1 is 1.6 µM; in [7], 268 µM; at Plasma kallikrein, 775 µM; at Prothrombin, 0.003 µM; on Plasminogen it was 414 µM; at Coagulation factor X, > 1000 µM. The compound also yielded a log partition coefficient (logP) in [17] of 0.27.
Regarding `CC1CNc2c(cccc2S(=O)(=O)N[C@@H](CCCNC(=N)N)C(=O)N2CCC(C)C[C@@H]2C(=O)O)C1` (single isomer, unassigned) [ARGATROBAN], the “2x APTT” value in [21] came out at 0.28 µM.
Regarding `NC1CCC(CNC(=O)[C@@H]2CCCN2C(=O)CC(c2ccccc2)c2ccccn2)CC1` (single isomer, unassigned; diastereomer 1), the Ki on Serine protease 1 was 0.89 µM; in data set [7] it was > 1000 µM; at Plasma kallikrein, 767 µM; on Prothrombin, 0.0018 µM; on Plasminogen, > 1000 µM; at Coagulation factor X it was 370 µM.
On to `NC1CCC(CNC(=O)[C@@H]2CCCN2C(=O)CC(c2ccccc2)c2cccnc2)CC1` (single isomer, unassigned; diastereomer 1), for which the Ki on Serine protease 1 worked out at 2.8 µM; at Prothrombin, 0.01 µM.
The corresponding values for `NC1CCC(CNC(=O)[C@@H]2CCCN2C(=O)CC(c2ccccc2)C2CCCCC2)CC1` (single isomer, unassigned; diastereomer 1) are 1.7 µM and 0.008 µM.
For the compound `NC1CCC(CNC(=O)[C@@H]2CCCN2C(=O)CC(c2ccccc2)c2ccncc2)CC1` (single isomer, unassigned; diastereomer 1), the Ki was found to be 19 µM at Serine protease 1 and 0.029 µM at Prothrombin.
On to `NC1CCC(CNC(=O)[C@@H]2CCCN2C(=O)CC(c2cccnc2)c2ccc3c(c2)OCO3)CC1.O=C(O)C(F)(F)F` (single isomer, unassigned; diastereomer 2), for which the “2x APTT” value was found to be 0.3 µM in data set [19] and 0.38 µM in the data set filed under Rattus norvegicus [22]. For the same compound, in data set [18], the bioavailability was < 5%. For the same compound, the Ki on Serine protease 1 is 2.6 µM; in data set [7] it was > 500 µM; at Plasma kallikrein it was 1000 µM; on Prothrombin it was 0.00028 µM; on Plasminogen, 572 µM; at Coagulation factor X, 1000 µM. The logP in data set [17] was -1.62.
As to `NC1CCC(CNC(=O)[C@@H]2CCCN2C(=O)CC(c2ccccc2)c2ccccn2)CC1` (single isomer, unassigned; diastereomer 2), the results for the Ki on Serine protease 1 and at Prothrombin were 5 µM and 0.012 µM, respectively.
Take `NC1CCC(CNC(=O)[C@@H]2CCCN2C(=O)CC(c2ccccc2)c2cccnc2)CC1.O=C(O)C(F)(F)F` (single isomer, unassigned; diastereomer 2): the Activity in the data set filed under Rattus norvegicus [23] is on record as 56%; in data set [11], 35%. The results for the “2x APTT” value (in data set [19]; in the data set listed under Rattus norvegicus [22]) were 0.47 µM and 0.59 µM, respectively. The inhibitory constant (Ki) on Serine protease 1 is 2.2 µM; in data set [7] it was 746 µM; on Plasma kallikrein, 476 µM; on Prothrombin it was 0.0022 µM; at Plasminogen, > 1000 µM; at Coagulation factor X it was > 1000 µM. Also, the bioavailability in data set [24] came to 8%. The logP in data set [17] is -0.64.
Turning to `NC1CCC(CNC(=O)[C@@H]2CCCN2C(=O)CC(c2ccccc2)C2CCCCC2)CC1` (single isomer, unassigned; diastereomer 2), the Ki on Serine protease 1 is 0.3 µM; on Prothrombin it was 0.004 µM.
Turning to `NC1CCC(CNC(=O)[C@@H]2CCCN2C(=O)CC(c2ccccc2)c2ccncc2)CC1` (single isomer, unassigned; diastereomer 2), the Ki on Serine protease 1 was 2.2 µM; in data set [7], 436 µM; at Plasma kallikrein it was > 1000 µM; on Prothrombin it was 0.0034 µM; at Plasminogen, 744 µM; at Coagulation factor X, 400 µM.
In turn, `NC1CCC(CNC(=O)[C@@H]2CCCN2C(=O)CC(c2ccccc2)c2cccnc2)CC1` (single isomer, unassigned; diastereomer 2) came in with a Concentration in the data set listed under Rattus norvegicus [14] of 2890 nM.
Consider `NC1CCC(CNC(=O)[C@@H]2CCCN2C(=O)CC(c2cccnc2)c2ccc3c(c2)OCO3)CC1` (single isomer, unassigned; diastereomer 2), for which the Concentration in the data set listed under Rattus norvegicus [14] worked out at 4000 nM.
In the case of `NC1CCC(CNC(=O)[C@@H]2CCCN2C(=O)CC(c2cccnc2)c2ccc3c(c2)OCO3)CC1` (stereo in doubt), the figures for the Ki on Serine protease 1 and on Prothrombin were 1.9 µM and 0.0047 µM, respectively.

The values above are taken from ChEMBL document CHEMBL1130225, “Synthesis of a series of potent and orally bioavailable thrombin inhibitors that utilize 3,3-disubstituted propionic acid derivatives in the P3 position” (J Med Chem, 1997).
